Screens as filed in PubChem.
Scp-1 inhibitor – blocks human Scp-1 phosphatase activity | Q9GZU7 | Recombinant Scp1, phosphopeptide, malachite green phosphate absorbance | inhibition, % at 20 µM | 340,000 compounds, 0.88% hits;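 active = inhibition above about 50% at 20 µM, limit read from the data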;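 also: plate controls were DMSO wells with enzyme for no effect and wells lacking enzyme for full effect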
Target sequence (Q9GZU7 76-261 limits assumed): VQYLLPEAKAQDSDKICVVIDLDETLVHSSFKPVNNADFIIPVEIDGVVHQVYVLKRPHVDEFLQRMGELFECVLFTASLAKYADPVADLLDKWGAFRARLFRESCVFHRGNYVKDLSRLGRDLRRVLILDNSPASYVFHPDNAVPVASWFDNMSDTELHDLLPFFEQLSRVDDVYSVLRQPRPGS
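System: truncated SCP-1 phosphatase (76-261aa); medium: Tris acetate buffer pH 5.5 with MgCl2 and Tween-20; incubation: 45 min room-temperature reaction, 5 min colour, 30 min stabiliser; compound: single 20 µM dose, 1% DMSO; reagent: Phosphorylated 17-residue peptide substrate; read-out: % inhibition at 20 µM; technique: colorimetric free-phosphate detection, absorbance 630 nm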
STEP inh – blocks human striatal-enriched tyrosine phosphatase | inhibition, % at 20 µM | 360,000 compounds, 0.25% hits | recombinant STEP, OMFP fluorogenic substrate, fluorescence | P54829;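 active = inhibition at 20 µM, scaled per plate between control wells, above about 37%, limit read from the data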;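 also: 0% = DMSO with enzyme and substrate and 100% = substrate only without enzyme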
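Measure: Control-normalized % inhibition with plate pattern correction | Test system: STEP phosphatase, cell-free reaction | Medium: pH 6.0 Bis-Tris with DTT and Tween 20 | Technique: Fluorescence, 480/540 nm | Times: Reaction 20 min, ambient temperature | Doses: Single compound dose of 20 µM, 1% DMSO final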
LMPTP inh – blocks human LMPTP phosphatase; P24666; recombinant LMPTP-A, OMFP fluorogenic substrate, fluorescence intensity; inhibition, % at 20 µM; AID 651560; 360,000 compounds, 0.22% hits;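 active = compounds that cut the enzyme signal by at least half of the control window in the single-dose screen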;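 also: plate controls were DMSO wells with enzyme plus substrate for no effect and substrate without enzyme for full effect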
Target sequence (P24666 whole entry, looked up): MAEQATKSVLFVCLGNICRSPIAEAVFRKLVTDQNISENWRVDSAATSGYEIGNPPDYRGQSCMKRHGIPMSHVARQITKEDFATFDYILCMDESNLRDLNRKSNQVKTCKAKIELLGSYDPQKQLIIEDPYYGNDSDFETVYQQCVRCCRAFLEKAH
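Assay system: LMPTP-A enzyme. Input: 0.625 nM LMPTP-A final. Probe or stimulus: 400 µM OMFP. Compound dosing: single 20 µM dose. Schedule: 50 min dark incubation at room temperature. Detection: fluorescence intensity of OMFP turnover product. Read-out: percent inhibition versus substrate-only and uninhibited controls. Benchmarks: no-enzyme low control, uninhibited high control.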
DSG3 Ab inh – human desmoglein-3 autoantibody binding inhibition; P32926; DSG3-coupled beads, scFv-anti-DSG3-GFP binding, flow cytometry; hits give low values; binding (percent of control), % at 10 µM; 310,000 compounds, 0.48% hits; AID 588358;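 active = binding more than 3 SD below its plate's average and above zero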;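 also: hits lower antibody fragment binding to DSG3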
SUMO1-SIM PPI – alters human SUMO1 binding to SIM partners; inhibition, % at 20 µM; 360,000 compounds, 0.33% hits; P63165; SUMO1 binding to a labelled peptide, TR-FRET, 1 h; in the data active = inhibition above about 37%
Target sequence (P63165 whole entry, looked up): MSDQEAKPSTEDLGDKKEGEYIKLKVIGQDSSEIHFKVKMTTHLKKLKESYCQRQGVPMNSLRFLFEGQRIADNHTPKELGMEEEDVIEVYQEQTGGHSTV
The depositor's hits bear a star; . = no result shown. A selection: hits, their analogues and other compounds. The true share with any hit is near 1.7%.

SMILES	Scp-1 inhibitor	STEP inh	LMPTP inh	DSG3 Ab inh	SUMO1-SIM PPI
COc1cc([N+](=O)[O-])ccc1-c1ccc(/C=C2\C(=O)ON=C2c2ccccc2)o1	3	4	3	91	64*
COc1ccc(NC(=O)c2ccc3c(c2)OCO3)cc1Cl	-2	-4	4	46*	-1
Oc1c(N=Nc2nn[nH]n2)ccc2ccccc12	.	3	9	.	50*
CCOc1ccccc1N1CCN(CC(O)COC2CCCc3ccccc32)CC1 (stereo not given)	3	0	0	-39*	-4
CC1=NN(c2ccc(Cl)c(C(=O)O)c2)C(=O)/C1=C\c1ccc(-c2ccc(C(=O)O)cc2)o1	81*	21	1	100	14
C=CCNc1nc(C(=O)OCC(=O)c2ccc(F)cc2)cs1	13	2	-1	97	0
Cc1ccc(OCCOCCN2CCN(C)CC2)c([N+](=O)[O-])c1	-1	0	-3	99	1
COC(=O)[C@H](CC(C)C)N(Cc1ccccc1)S(=O)(=O)N(Cc1ccc(OC)cc1)[C@@H](CC(C)C)C(=O)OC	-9	1	1	112	3
CC(=O)c1ccc(OCC(O)CN2CCN(CCO)CC2)cc1 (stereo not given)	-6	-4	-4	102	10
O=C(COC(=O)c1ccc(F)c(S(=O)(=O)N2CCOCC2)c1)Nc1ccc2[nH]c(=O)[nH]c2c1	-2	-2	-2	103	61*
CO[C@@]1(NC(=O)C2SC(=C(C(N)=O)C(=O)O)S2)C(=O)N2C(C(=O)O)=C(CSc3nnnn3C)CS[C@@H]21 (stereo not given in full)	42	-2	-1	111	6
CCOC(=O)CSc1nnc(-c2ccccc2NC(=O)c2ccccc2)o1	-4	-1	2	69*	0
COc1ccc(Cl)cc1NC(=O)CSc1sc2c(O)cc(=O)[nH]c2c1C#N	41	11	22	96	1
O=C(Cc1cccc2ccccc12)N/N=C/c1ccc2cccc(O)c2n1	-2	3	5	59*	-6
O=C(COC(=O)/C=C/c1ccc(Br)o1)Nc1ccc2[nH]c(=O)[nH]c2c1	.	21	47	57*	104*
O=C(CC1OC(=O)c2ccccc21)Nc1cc(S(=O)(=O)N2CCOCC2)ccc1OCC(F)(F)F (stereo not given)	0	4	-1	101	5
CC(C)CNC(=O)C(=O)NCc1ccccn1	-5	-2	-1	15*	3
Oc1c(C(Nc2nc3ccccc3s2)c2ccco2)ccc2cccnc12 (stereo not given)	-5	-1	4	94	49*
Cc1cc(/C=N/N2CCN(C)CC2)c(C)n1-c1ccc(Cl)cc1	1	1	1	105	10
Cc1ccc(NS(=O)(=O)c2cc(OCC(N)=O)c(C)cc2Cl)cc1	-3	-4	0	100	3
COc1cc([N+](=O)[O-])ccc1NC(=O)COC(=O)c1ccc(NC(N)=O)cc1	-5	2	19	89	45*
O=C(Nc1nccs1)c1ccc(N2C(=O)[C@@H]3[C@H](C2=O)[C@H]2C=C[C@@H]3C2)cc1	12	1	-1	69*	-3
COc1ccc(-c2csc3ncnc(N4CCN(S(=O)(=O)c5ccc(C)cc5)CC4)c23)cc1	11	4	4	69*	-3
CCn1c(SCC(=O)N(C(C)C)C(C)C)nnc1-c1cc2ccccc2cc1O	-5	2	0	101	1
Cc1cc(C)n(CCNC(=O)C2CCC(=O)N(Cc3ccc(Cl)cc3)C2)n1 (stereo not given)	-3	-5	0	105	2
SMILES	Scp-1 inhibitor	STEP inh	LMPTP inh	DSG3 Ab inh	SUMO1-SIM PPI
CCOC(=O)C1=C(COC(=O)Cc2ccccc2[N+](=O)[O-])NC(=O)NC1C (stereo not given)	.	4	-1	94	-10
O=C(O)c1c2c(nc3ccccc13)/C(=C/c1ccc(O)cc1)CC2	62*	41*	17	103	19
COc1ccccc1Cc1c(-c2ccc(C)cc2)nc2ccc(Cl)cn12	.	0	0	.	0
C[C@H](CO)N1C[C@H](C)[C@@H](CN(C)S(=O)(=O)c2ccc(F)cc2)Oc2ccc(NC(=O)Nc3ccccc3)cc2C1=O	-4	-2	0	.	-1
O=S(=O)(c1ccc(S(=O)(=O)N(Cc2ccccc2)Cc2ccco2)cc1)N1CCCC1	0	-2	-1	128	1
O=C(NCCS(=O)(=O)N1CCCCC1)c1ccc2c(c1)OCO2	-3	3	-2	105	-1
COc1ccc(C(=O)Nc2ccc3[nH]ccc3c2)cc1OC	4	-5	0	85*	5
Cc1cc(C(=O)N/N=C/c2cc(N=Nc3ccccc3)ccc2O)n[nH]1	64*	6	6	.	-6
Cc1cc(C(=O)NCc2ccco2)c2ccccc2n1	-11	0	0	.	-4
